Compound activity as filed in PubChem.
Compounds with a hit are over-represented: about 1.9% of the library has one in this group of screens.
STEP inh: inhibitors of human striatal-enriched phosphatase STEP | P54829 | recombinant STEP, OMFP fluorogenic substrate, fluorescence | inhibition, % at 20 µM | actives 0.25% (n = 360,000);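 active means inhibition at 20 µM, scaled per plate between control wells, above about 37%, limit read from the data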
Target sequence (P54829 whole entry, looked up): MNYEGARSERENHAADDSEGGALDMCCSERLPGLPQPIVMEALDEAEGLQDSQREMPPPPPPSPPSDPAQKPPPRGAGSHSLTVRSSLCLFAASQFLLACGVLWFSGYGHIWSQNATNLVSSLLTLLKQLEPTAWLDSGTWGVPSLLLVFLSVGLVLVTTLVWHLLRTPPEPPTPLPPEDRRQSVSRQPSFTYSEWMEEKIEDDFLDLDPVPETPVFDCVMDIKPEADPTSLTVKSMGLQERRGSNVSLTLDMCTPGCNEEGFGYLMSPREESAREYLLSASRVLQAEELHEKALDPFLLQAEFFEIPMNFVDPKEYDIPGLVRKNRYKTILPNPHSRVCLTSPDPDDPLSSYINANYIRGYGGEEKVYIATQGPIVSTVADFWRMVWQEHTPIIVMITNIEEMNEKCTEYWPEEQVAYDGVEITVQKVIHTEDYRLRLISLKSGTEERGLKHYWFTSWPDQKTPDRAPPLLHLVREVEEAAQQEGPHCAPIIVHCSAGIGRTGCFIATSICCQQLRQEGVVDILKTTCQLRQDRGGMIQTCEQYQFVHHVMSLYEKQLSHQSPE
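Material: STEP (striatal-enriched tyrosine phosphatase) enzyme, cell-free | Medium: 50 mM Bis-Tris pH 6.0 with 2.5 mM DTT and 0.005% Tween 20 | Read-out: Percent inhibition scaled to no-enzyme and uninhibited-enzyme controls, plate-pattern corrected | Signal: Fluorescence read at 480 nm ex / 540 nm em | Times: 20 min reaction, room temperature, in the dark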
DNMT1 inh: blocks human DNA methyltransferase DNMT1; DNMT1 molecular beacon, Hinp1I cleavage, fluorescence; inhibition (reported as % activation of signal), % at 10 µM; actives 0.83% (n = 360,000); in the data active means inhibition above about 50%
LMPTP block: LMPTP (human) inhibition. inhibition, % at 20 µM. actives 0.22% (n = 360,000). P24666. recombinant LMPTP-A, OMFP fluorogenic substrate, fluorescence intensity;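 active means compounds that cut the enzyme signal by at least half of the control window in the single-dose screen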
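Test system: LMPTP-A phosphatase enzyme. Amount: LMPTP-A at 0.625 nM final in the reaction. Reagent: OMFP substrate, 400 µM final. Times: 50 min at room temperature. Signal: endpoint fluorescence intensity from OMFP dephosphorylation. Read-out basis: % inhibition. Benchmarks: no-enzyme and uninhibited controls.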
SUMO1 PPI mod: SUMO1-SIM interaction modulation | P63165 | SUMO1 binding to a labelled peptide, TR-FRET, 1 h | inhibition, % at 20 µM | actives 0.33% (n = 360,000); in the data active means inhibition above about 37%
Target sequence (P63165 whole entry, looked up): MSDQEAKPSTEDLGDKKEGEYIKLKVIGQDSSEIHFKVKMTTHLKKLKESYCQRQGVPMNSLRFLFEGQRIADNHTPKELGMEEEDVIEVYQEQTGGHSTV
Scp1 inh: inhibitors of human Scp-1 phosphatase; Recombinant Scp1, phosphopeptide, malachite green phosphate absorbance; inhibition, % at 20 µM; actives 0.88% (n = 340,000);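 active means inhibition above about 50% at 20 µM, limit read from the data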
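Material: truncated SCP-1 phosphatase (76-261aa) / Buffer or medium: 50 mM Tris acetate pH 5.5, 0.005% Tween-20, 10 mM MgCl2 / Compound dosing: one concentration, 20 µM, with 1.0% DMSO / Incubation: 45 min room-temperature reaction, 5 min colour, 30 min stabiliser / Detection: colorimetric free-phosphate detection, absorbance 630 nm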
SUMO HTRF inh: inhibitors of human SUMOylation (UBC9) | HTRF SUMOylation assay, SAE1/SAE2 + UBC9, in vitro | inhibition, % at 35 µM | actives 0.36% (n = 290,000); in the data active means inhibition above about 50%, passing the limit was not always enough
Of the large screens only hits and unclear results are named; the others gave an inactive call.

COCCNC(=O)c1ccc(C2SCC(=O)N2Cc2ccco2)cc1 (stereo not drawn)	none
CCN(Cc1ccccc1)C(=O)C1CCN(Cc2ccc(SC)cc2)CC1	SUMO1 PPI mod 42
CN(CC(=O)Nc1ccc(F)c(Cl)c1)S(=O)(=O)c1ccc2c(c1)n(C)c(=O)c(=O)n2C	none
COc1cc(-c2nc(-c3ccc(Br)o3)no2)cc(OC)c1OC	SUMO1 PPI mod 53
CCCC(=O)NC(c1ccc(Cl)cc1Cl)c1ccc2cccnc2c1O (stereo not drawn)	SUMO HTRF inh 91
CCNc1ccc(S(=O)(=O)N(C)C)cc1[N+](=O)[O-]	Scp1 inh 59
COc1ccc(N=Nc2ccc(N)nc2N)cc1	none
CC(C)(C)c1ccc(OCC(=O)NCc2ccco2)cc1	none
CN(C(=O)CN1C(=O)/C(=C/c2ccccc2F)SC1=S)C1CCS(=O)(=O)C1 (stereo not drawn)	none
O=c1cc(CN2CCN(Cc3ccccc3)CC2)c2ccc(O)c(O)c2o1	LMPTP block 55
NNC(=O)c1cc(-c2cccs2)nc2ccccc12	none
CS(=O)(=O)N1CCC(Oc2ccccc2C(=O)NC(C2CC2)C2CC2)CC1	SUMO1 PPI mod 40
C=CCOc1ccc(C2NC(=O)c3ccccc3O2)cc1OC (stereo not drawn)	none (no result: Scp1 inh, SUMO HTRF inh)
Cc1ccc(C(=O)Nc2cccc(C(=O)NC3CCCCC3)c2)cc1	none
N#CC(C#N)=C1C=C2C=C(N3CCOCC3)CCC2CC1 (stereo not drawn)	DNMT1 inh active
Brc1ccc(C2Nc3cccc4cccc(c34)N2)s1	DNMT1 inh 55.2
O=C(/C=C/c1ccco1)Nc1cccc2cccnc12	DNMT1 inh 63, LMPTP block 50
CSc1ccc(-c2cc(=O)c3ccccc3o2)cc1	SUMO HTRF inh 54.3
C/C(=N\Nc1nc(C)c(C)s1)c1ccc([N+](=O)[O-])cc1	none
COc1ccc(C(C(=O)NCc2ccc(F)cc2)N(C(=O)c2csnn2)C2CC2)cc1 (stereo not drawn)	none
COc1ccccc1/C=C\C(=O)NCC(=O)N/N=C(/C)c1cccc([N+](=O)[O-])c1	none
C/C(CC(=O)Nc1ccc2c(c1)OCCO2)=N\NC(=O)c1ccccn1	none
COc1ccc(S(=O)(=O)NCc2csc(-c3cccnc3)n2)cc1	SUMO1 PPI mod 43
O=C(N/N=C/C(Br)=C/c1ccccc1)c1n[nH]c2c1CCC2	DNMT1 inh 57
CC(OC(=O)c1ccncc1)C(=O)Nc1cc(S(=O)(=O)N2CCCCC2)ccc1Cl (stereo not drawn)	none
CCOc1cc(/C=C(/C#N)C(=O)Nc2ccc(OC)cc2)ccc1OCc1ccc(C(=O)O)cc1	LMPTP block 80.3
COc1cccc(/C=c2\sc3nc(-c4cccs4)nn3c2=O)c1OC	none
O=C(NCCN1CCCC1=O)C1CCC(=O)N(CCc2cccc(F)c2)C1 (stereo not drawn)	SUMO1 PPI mod 44
CN(c1ccccc1)S(=O)(=O)c1cccc(NC(=O)CN2C(=O)NC3(CCCC3)C2=O)c1	none (no result: SUMO HTRF inh)
Cn1c(O)c(N=NC(=O)c2ccccc2O)c2ccccc21	none
COc1ccc(NC(=O)c2cc3ccccc3cc2OC)cc1	none
COc1ccc(C2=NN(C(=O)c3cccs3)C(c3ccccc3O)C2)cc1 (stereo not drawn)	SUMO HTRF inh 56
CCOc1cc2[nH]c(=O)n(CCCCC(=O)NC3CCCCCC3)c(=O)c2cc1OCC	none
CN(C)c1ccc(NC(=O)Nc2nc(C(N)C3CCCCC3)cs2)cc1 (stereo not drawn)	none (no result: Scp1 inh, SUMO HTRF inh)
NC(=O)COC(=O)c1cccc(S(=O)(=O)N2CCN(c3ccccc3)CC2)c1	none
CCOc1ccc(NC(=O)CCC(=O)N/N=C(\C)c2cccs2)cc1	none
COC(=O)c1cc(C(=O)OC)cc(-n2c(C)cc(C=O)c2C)c1	none
O=C(O)c1ccc(N2C(=O)/C(=C/c3ccc(-c4ccc([N+](=O)[O-])cc4)o3)C=C2c2ccccc2)cc1	STEP inh 87, DNMT1 inh 81, LMPTP block 79, SUMO1 PPI mod 103, Scp1 inh 66
CCOc1cc(/C=C2/C(=O)N(c3ccccc3)N=C2C)ccc1OC(=O)c1ccco1	none
N#CCC(=O)Nc1ccc(C(=O)OCC(=O)c2ccc3c(c2)NC(=O)CO3)cc1	SUMO1 PPI mod 83.6 (no result: SUMO HTRF inh)
COc1ccc(C(=O)Nc2ccc(-c3nnn(CC(=O)NCc4ccco4)n3)cc2)cc1	SUMO HTRF inh 61
COCC(=O)OC1CCn2c1nc1c2C(=O)C(C)=C(NC(C)=O)C1=O (stereo not drawn)	DNMT1 inh 88 (no result: SUMO HTRF inh)
Oc1ccc(/C=N/n2c(-c3ccccc3)n[nH]c2=S)cc1Br	none
CCC(CO)Oc1cc(NC(=O)c2cccc(OC)c2)c2ncn(C(C)C)c2c1 (stereo not drawn)	SUMO1 PPI mod 61 (no result: SUMO HTRF inh)
C=CCn1c(SCC(=O)NCc2ccco2)nc2ccccc2c1=O	none
Cc1cc(N/N=C/c2ccccc2O)c2ccccc2n1	LMPTP block 51
CC(C)C(=O)NNS(=O)(=O)c1ccccc1	SUMO1 PPI mod 44.0
O=C(O)c1ccccc1C(=O)Nc1ccc(Oc2ccccc2)cc1	none
COc1ccc(C(=O)CC(=O)C(=O)Nc2cc(C)ccc2C)cc1	none
CC(C)C[C@@H](CNCC(=O)[C@H](Cc1ccccc1)NC(=O)c1[nH]cnc1C(=O)N[C@H](CN)CC(C)C)NC(=O)c1nc[nH]c1C(=O)N[C@@H](CC(=O)O)C(=O)O	SUMO1 PPI mod 46.7 (no result: SUMO HTRF inh)
Cc1c(NC(=O)COC(=O)c2ccc(O)cc2)c(=O)n(-c2ccccc2)n1C	none (no result: SUMO HTRF inh)
Cc1c(CN(C)C)c2c(n1C)C(=O)c1ccc(Br)cc1-2	none
CCOC(=O)c1c2c(n(Cc3ccccc3)c1C)C(=O)C(=O)c1ccccc1-2	DNMT1 inh 93 (no result: SUMO HTRF inh)
CNc1nc(NC)c2cn[nH]c2n1	LMPTP block 63 (no result: SUMO HTRF inh)
COc1cccc(/C=N/NC(=O)C(=O)N/N=C/c2cccc(OC)c2O)c1O	SUMO HTRF inh 71
Cc1cc(C(=O)NC2CCCc3c2cnn3-c2ccc(C)c(C)c2)n(C)n1 (stereo not drawn)	Scp1 inh 79.0
Cc1ccc(C(=O)COC(=O)c2cc(=O)[nH]c3ccccc23)cc1C	Scp1 inh 80.6
CC(C)n1c2ccccc2c2cc([N+](=O)[O-])ccc21	none
O=C(CSc1nc2ncccc2[nH]1)c1cccc([N+](=O)[O-])c1	none
CCn1nc(NC(=O)COC)c2cc3cc(C)ccc3nc21	none
CC(=O)Nc1ccc(NC(=O)CCc2nc3sc4c(c3c(=O)[nH]2)CCCC4)cc1	none (no result: SUMO HTRF inh)
